Here are results for 22 sequences from the EternaBench riboswitch data.

What is called apparent Kd is the concentration giving half-maximal binding under the conditions of the assay.

For series [1], the system named is MS2 coat protein. The series is described as follows: apparent Kd, MS2 coat protein; higher = weaker binding; RNA-MaP array; theophylline 2 mM where present. In short, it runs like this: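 Designs on Illumina sequencing-chip clusters, transcribed by stalled E. coli RNA polymerase, were exposed to SNAP-549-labelled MS2 coat protein in doubling steps from 0.7 or 1.5 nM up to 3 µM, without and then with constant ligand. The buffer held 100 mM Tris-HCl pH 7.5, 80 mM KCl, 4 mM MgCl2, BSA, DTT, yeast tRNA and Tween-20. Apparent Kd values are medians of filtered per-cluster binding-curve fits to green signal normalised to red-channel RNA signal and control-cluster median Fmax.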

Series [2] concerns MS2 coat protein. The series is described as follows: apparent Kd, MS2 coat protein; higher = weaker binding; RNA-MaP array. In short, it runs like this: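 Apparent Kd is the median of per-cluster binding-curve fits for designed RNAs transcribed from sequenced DNA templates on an Illumina sequencing chip. The RNAs were incubated at room temperature with fluorescently labeled MS2 coat protein at 1.5 nM to 3 μM, with or without input ligand, and designs measured on fewer than 10 clusters were excluded.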

Where [3] appears, read: designed as: ON switch for theophylline, no ligand.
Setting [4] is: ligand present: theophylline, designed as: ON switch for theophylline.
The mark [5] stands for this setting: designed as: OFF switch for theophylline, no ligand.
[6] abbreviates: ligand present: theophylline, designed as: OFF switch for theophylline.
[7] abbreviates: designed as: OFF switch for flavin mononucleotide, no ligand.
Where [8] appears, read: ligand present: flavin mononucleotide, designed as: OFF switch for flavin mononucleotide.
Where [9] appears, read: designed as: ON switch for flavin mononucleotide, no ligand.
[10] abbreviates: ligand present: flavin mononucleotide, designed as: ON switch for flavin mononucleotide.
Setting [11] is: designed as: ON switch for tryptophan, no ligand.
[12] abbreviates: ligand present: tryptophan, designed as: ON switch for tryptophan.

With “AAUCUGUCGGGUGAUACCAGCCUCGGCACAUCUCGUGCCGAACAUGAGGAUCACCCAUGUGGCCCUUGGCAGCACAUGACAAAUC”, the figures for the “apparent Kd” value in the series with MS2 coat protein [1] (setting [3]) and in the series with MS2 coat protein [1] (setting [4]) were 381 nM and 85.3 nM, respectively.

In the case of “UGACAUUGCUGCGAUACCAGACAUGAGGAUCACCCAUGUACCAAGGUAAGAAAAUAACAUGUCCCUUGGCAGCGCAGCAAUGUCU”, the “apparent Kd” value was found to be 14.9 nM in the series on MS2 coat protein [1] (setting [5]) and 284 nM with MS2 coat protein [1] (setting [6]).

As for “UAAAACAUGAGGAUCACCCAUGUAAAUGAUACCAGAGUGAUGAUCCUCCCUUGGCAGCAUAACGCUGAUUGGAAACAAUCAGCGA”, the “apparent Kd” value with MS2 coat protein [1] (setting [3]) is 130 nM; in the series on MS2 coat protein [1] (setting [4]) it was 243 nM.

“GAGGCGAAGGAGAAGGCCGCCAGUAAAGGUGACCGUAACAUGAGGAUCACCCAUGUGGAAUAAACGGAGGAUAUCCCUUCUCAG”: the “apparent Kd” value was 19 nM with MS2 coat protein [2] (setting [7]) and 21.8 nM in the series with MS2 coat protein [2] (setting [8]).

With “GUUUCGUCAGGAUAUGCUUAAGAAGUCUUCUCACCGGACUUGCAGAAGGGACAUGAGGAUCACCCAUGUGGUAA”, the “apparent Kd” value in the series with MS2 coat protein [2] (setting [7]) turned out to be 36.5 nM; with MS2 coat protein [2] (setting [8]), 167 nM.

For “UCUUGACAUGAGGAUCACCCAUGUCACAUUUCUAGAGGAUAUAUACAUGUUGAUCUCUGUAUAGAAGGCUAAGUCG”, the figures for the “apparent Kd” value in the series with MS2 coat protein [2] (setting [9]) and with MS2 coat protein [2] (setting [10]) were 18.5 nM and 11.7 nM, respectively.

With “AGGCUUAAAAUGGAGGAUAUCUGUCGCAAAACAUGAGGAUCACCCAUGUACAUAAUGGGCACCACAGAGAAGGCCAUGUACUUUUC”, the “apparent Kd” value in the series with MS2 coat protein [2] (setting [9]) amounted to 27.5 nM; with MS2 coat protein [2] (setting [10]) it was 11.7 nM.

With “GACAUCAUAGGAGGAUAUGUUUUCUAAAGACUGACAGAAGGCCAGAACAGUAAGAACAAAAGACAUGAGGAUCACCCAUGUGUU”, the “apparent Kd” value with MS2 coat protein [2] (setting [9]) was found to be 16.6 nM; with MS2 coat protein [2] (setting [10]), 9.36 nM.

Regarding “CUUGGAAGACAGAAGGGCAUCCACCCGGGACCAGCAGGAUAUGUCAACGGUAGCCGAAAACAUGAGGAUCACCCAUGUCAGAAG”, the “apparent Kd” value came out at 75.8 nM in the series with MS2 coat protein [2] (setting [9]) and 30.1 nM in the series on MS2 coat protein [2] (setting [10]).

With “CUCAAUUAAGAGAAGGUUACUUGUGUUACGUGUAAAGGAUAUCUAAGCGCUAGGCACAUGAGGAUCACCCAUGUUCCUGCCUUU”, the “apparent Kd” value was determined as 7.64 nM with MS2 coat protein [2] (setting [9]) and 6.03 nM with MS2 coat protein [2] (setting [10]).

Consider “CAGGGACAUGAGGAUCACCCAUGUAAGGAUAUGCCCAAAAGAGCGACUACUAAAGGAGGCAGAAGGUACGAACG”, for which the “apparent Kd” value in the series on MS2 coat protein [2] (setting [7]) was 28.6 nM; in the series with MS2 coat protein [2] (setting [8]), 31.6 nM.

In the case of “CCCAGAUGCUAGAAGGCCUACAUGAGGAUCACCCAUGUAUCCGCUAUCCACACACGCAGGCGGCAGGAGGAUAUAGACGAAGGA”, the “apparent Kd” value with MS2 coat protein [2] (setting [9]) worked out at 8.84 nM; in the series on MS2 coat protein [2] (setting [10]) it was 6.63 nM.

Turning to “GGCUACAUGAGGAUCACCCAUGUUUCUCGUCGAGGACCGGUACGGCCGCCACUCGUUGUUGGGACUCAGUAUCAGUCGUUAGUUU”, the “apparent Kd” value in the series with MS2 coat protein [2] (setting [11]) amounted to 25.5 nM; with MS2 coat protein [2] (setting [12]), 57 nM.

Turning to “CACAAGUCGUAGGAUAUCACCACAAAUAGCUGCUGAGAAGGACGGACAUGAGGAUCACCCAUGUGUUCCGCAAU”, the “apparent Kd” value with MS2 coat protein [2] (setting [7]) amounted to 14.8 nM; in the series on MS2 coat protein [2] (setting [8]), 23.8 nM.

As for “AGAAGUCCAGACUACACGUGGAAAAGCGAUACCAGACUCAUAGGUGUCCCUUGGCAGCGCGUAACAUGAGGAUCACCCAUGUGAU”, the results for the “apparent Kd” value in the series on MS2 coat protein [2] (setting [5]) and in the series with MS2 coat protein [2] (setting [6]) were 142 nM and 139 nM, respectively.

For “GAUUGGCUAGGAUAUACAGUGUCUAAGUCGACACCGUGAUAACAUGAGGAUCACCCAUGUAGAAGGAGCACAAA”, the “apparent Kd” value with MS2 coat protein [2] (setting [7]) amounted to 6.78 nM; in the series on MS2 coat protein [2] (setting [8]) it was 11.4 nM.

Regarding “AGGGAACAUGAGGAUCACCCAUGUGCCGAUACCAGUGAUUUUCAGCACCCUUGGCAGCGGAACCUUUGUUAUAUUAUUCUUAGGG”, the “apparent Kd” value in the series with MS2 coat protein [2] (setting [3]) was 36.7 nM; in the series with MS2 coat protein [2] (setting [4]) it was 28.2 nM.

For the sequence “UUCACAAGAAUUUACAUGAGGAUCACCCAUGUCCUUGCAAAGGAGGAUAUUGAGUACAAGACCUACAAGAAGGCCAGAGACAAG”, the entries for the “apparent Kd” value with MS2 coat protein [2] (setting [9]) and with MS2 coat protein [2] (setting [10]) were 46.4 nM and 15.5 nM, respectively.

As to “GCGGUCCACUUGGAUACCAGCAGAUUAAUAAACAUGAGGAUCACCCAUGUAAGCGCCUUGUGCCCUUGGCAGCCAGGGUGGUCAG”, the figures for the “apparent Kd” value in the series with MS2 coat protein [2] (setting [3]) and with MS2 coat protein [2] (setting [4]) were 83.8 nM and 46.3 nM, respectively.

As for “UGGUACAUGAGGAUCACCCAUGUCCUCAUCCGAGGACCGGUACGGCCGCCACUCGAAAUUGCGAUCGGCACAAAACAAAUGCUUG”, the figures for the “apparent Kd” value with MS2 coat protein [2] (setting [11]) and in the series with MS2 coat protein [2] (setting [12]) were 142 nM and 143 nM, respectively.

On to “CUUCCCACGUAGAAGGUGCACCAGUUAACCAAUAACAGGUUGACAUGAGGAUCACCCAUGUUUCGCAAGGAUAUACUGUUCACG”, for which the “apparent Kd” value in the series on MS2 coat protein [2] (setting [9]) worked out at 48.5 nM; in the series on MS2 coat protein [2] (setting [10]) it was 34.8 nM.

Take “UGGUAGUUGGAGAAGGGAUCGUCGGAACCCAGAUCAGGAUAUCCGACUACAUGAGGAUCACCCAUGUCCUAUCAGUACAAGUAC”: the “apparent Kd” value in the series on MS2 coat protein [2] (setting [7]) worked out at 20.2 nM; in the series on MS2 coat protein [2] (setting [8]), 41 nM.
